The values below come from ChEMBL document CHEMBL1159330, “New diarylheptanoids and diarylheptanoid glucosides from the rhizomes of Tacca chantrieri and their cytotoxic activity” (J Nat Prod, 2002).

Each structure is given as a SMILES string. Values after ≈ are worked out from the molar mass of the structure shown.

One assay relates to HSC-2. The assay is described as follows: Cytotoxicity against human HSC2 cells by MTT assay. Format: functional, cell-based. Put shortly: (§1)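 HSC-2 grown in DMEM with 10% heat-inactivated FBS. HGF taken from a healthy person's gingival biopsy, explant-cultured, used at passages 5-7. Cells trypsinized, seeded at 6 × 10³ per well, grown 24 h. Washed with PBS, then compound for 24 h. Washed, 0.2 mg/mL MTT in DMEM/10% FBS for 4 h. Lysed in DMSO, A540 measured.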
A general note: Formazan colour is commonly taken as a measure of viable cells.

Assay [1] is described as follows: Cytotoxicity against HGF by MTT assay. Format: cell-based. Particulars: Homo sapiens. An outline of the steps: as §1
Another assay has as its system HL-60. Put plainly: Cytotoxicity against human HL60 cells after 72 hrs by MTT assay. In kind it is functional, cell-based. Particulars: HL-60, 72 h. An outline of the steps:
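HL-60 cells kept in RPMI 1640 with 10% heat-inactivated FBS, penicillin and streptomycin, 5% CO₂, 37 °C. Seeded at 4 × 10⁴ cells/mL, 196 µL per well, pre-incubated 24 h. Sample added in EtOH-H₂O (1:1) to final 0.1-10 µg/mL, solvent-only controls. Exposure 72 h. Triplicate. IC₅₀ = 50% drop in viable cells.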

In the case of `Oc1ccc(CC[C@@H](O)C[C@H](O)CCc2ccc(O)c(O)c2)cc1`, the IC50 (in general, the concentration needed to halve the response being measured) in the assay on HSC-2 came out at 54 µg/mL (≈ 162 µM); in assay [1], 162 µg/mL (≈ 487 µM); in the assay on HL-60, 2.1 µg/mL (≈ 6.32 µM).

As for `COc1cc(CC[C@@H](O)C[C@H](O)CCc2ccc(O)cc2)ccc1O`, the IC50 in the assay with HL-60 is more than 10 µg/mL.

As to `OC[C@H]1O[C@@H](O[C@H](CCc2ccc(O)c(O)c2)C[C@H](O)CCc2ccc(O)cc2)[C@H](O)[C@@H](O)[C@@H]1O`, the results for the IC50 (with HSC-2; in assay [1]; in the assay on HL-60) were 158 µg/mL (≈ 319 µM), 220 µg/mL (≈ 445 µM) and 6.2 µg/mL (≈ 12.5 µM), respectively.

Regarding `OC[C@H]1O[C@@H](O[C@H](CCc2ccc(O)cc2)C[C@H](O)CCc2ccc(O)c(O)c2)[C@H](O)[C@@H](O)[C@@H]1O`, the half-maximal inhibitory concentration (IC50) in the assay with HSC-2 was 155 µg/mL (≈ 313 µM); in assay [1], more than 250 µg/mL; in the assay with HL-60, 5.5 µg/mL (≈ 11.1 µM).

In the case of `COc1ccc(CC[C@@H](O)C[C@H](O)CCc2ccc(OC)c(OC)c2)cc1`, the IC50 was determined as 3.9 µg/mL (≈ 10.4 µM) in the assay with HSC-2, 176 µg/mL (≈ 470 µM) in assay [1] and 5.5 µg/mL (≈ 14.7 µM) with HL-60.

For the compound `Oc1ccc(CC[C@@H](O)C[C@H](O)CCc2ccc(O)c(O)c2)cc1O`, the IC50 with HSC-2 was 54 µg/mL (≈ 155 µM); in assay [1] it was more than 250 µg/mL; with HL-60 it was 1.8 µg/mL (≈ 5.17 µM).

As to `COc1cc(CC[C@@H](O)C[C@H](O)CCc2ccc(O)c(O)c2)ccc1O`, the IC50 in the assay on HL-60 was determined as 4.1 µg/mL (≈ 11.3 µM).

Take `COc1ccc(CC[C@@H](O)C[C@H](O)CCc2ccc(OC)cc2)cc1`: the values for the IC50 (with HSC-2; in assay [1]; in the assay with HL-60) were 23 µg/mL (≈ 66.8 µM), 173 µg/mL (≈ 502 µM) and 6.4 µg/mL (≈ 18.6 µM), respectively.

For the compound `COc1ccc(CC[C@@H](O)C[C@H](O)CCc2ccc(OC)c(OC)c2)cc1OC`, the concentration for half-maximal inhibition (IC50) in the assay on HSC-2 is 6.6 µg/mL (≈ 16.3 µM); in assay [1], 174 µg/mL (≈ 430 µM); in the assay with HL-60 it was 4.9 µg/mL (≈ 12.1 µM).

In the case of `OC[C@H]1O[C@@H](O[C@H](CCc2ccc(O)c(O)c2)C[C@H](O)CCc2ccc(O)c(O)c2)[C@H](O)[C@@H](O)[C@@H]1O`, the results for the IC50 (with HSC-2; in assay [1]; in the assay on HL-60) were 92 µg/mL (≈ 180 µM), 189 µg/mL (≈ 370 µM) and 3 µg/mL (≈ 5.88 µM), respectively.

In the assay on HL-60, `COc1cc(CC[C@@H](O)C[C@H](O)CCc2ccc(O)c(OC)c2)ccc1O` came in with an IC50 of more than 10 µg/mL.

On to `COc1cc(CC[C@@H](O)C[C@@H](CCc2ccc(O)c(OC)c2)O[C@@H]2O[C@H](CO)[C@@H](O)[C@H](O)[C@H]2O)ccc1O`, for which the IC50 was 198 µg/mL (≈ 368 µM) in the assay with HSC-2, more than 250 µg/mL in assay [1] and more than 10 µg/mL with HL-60.

Take `OC[C@H]1O[C@@H](O[C@H](CCc2ccc(O)cc2)C[C@H](O)CCc2ccc(O)cc2)[C@H](O)[C@@H](O)[C@@H]1O`: the half-maximal inhibitory concentration (IC50) in the assay on HSC-2 is 157 µg/mL (≈ 328 µM); in assay [1] it was 213 µg/mL (≈ 445 µM); with HL-60, more than 10 µg/mL.

For `COc1cc(CC[C@H](C[C@H](O)CCc2ccc(O)c(O)c2)O[C@@H]2O[C@H](CO)[C@@H](O)[C@H](O)[C@H]2O)ccc1O`, the concentration for half-maximal inhibition (IC50) with HSC-2 is 209 µg/mL (≈ 398 µM); in assay [1], more than 250 µg/mL; in the assay on HL-60, 4.5 µg/mL (≈ 8.58 µM).

`COc1cc(CC[C@H](C[C@H](O)CCc2ccc(O)cc2)O[C@@H]2O[C@H](CO)[C@@H](O)[C@H](O)[C@H]2O)ccc1O`: the concentration for half-maximal inhibition (IC50) was 160 µg/mL (≈ 315 µM) with HSC-2, more than 250 µg/mL in assay [1] and more than 10 µg/mL in the assay on HL-60.

For the compound `Oc1ccc(CC[C@@H](O)C[C@H](O)CCc2ccc(O)cc2)cc1` [(+)-HANNOKINOL], the values for the IC50 (with HSC-2; in assay [1]; in the assay on HL-60) were 231 µg/mL (≈ 730 µM), 177 µg/mL (≈ 559 µM) and more than 10 µg/mL, respectively.

For the compound `COc1cc([C@@H]2c3cc4c(cc3[C@@H](O[C@@H]3O[C@@H]5CO[C@@H](C)O[C@H]5[C@H](O)[C@H]3O)[C@H]3COC(=O)[C@H]23)OCO4)cc(OC)c1O` [ETOPOSIDE], the values for the IC50 (in assay [1]; in the assay on HL-60) were more than 200 µg/mL and 0.2 µg/mL (≈ 0.34 µM), respectively.
